From ChEMBL document CHEMBL4373647, “Design, synthesis, and antimicrobial evaluation of 1,4-dihydroindeno[1,2-c]pyrazole tethered carbohydrazide hybrids: exploring their in silico ADMET, ergosterol inhibition and ROS inducing potential” (Medchemcomm, 2019)
Converted amounts (≈) assume the structure as drawn. The source made the active and inactive calls. The rule behind the calls is not given here.

Assays:
Format in all cases: functional
Staphylococcus aureus [1] = test: Antibacterial activity against Staphylococcus aureus MLS-16 MTCC 2940 assessed as inhibition of bacterial growth incubated for 24 hrs by agar well diffusion method; conditions: MLS-16 MTCC 2940, 24 h
How it was run: (§1)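 Strains from MTCC; inoculum at 0.5 McFarland spread on Mueller-Hinton agar; 6 mm wells loaded with compound over 125–0.97 µg/mL; ciprofloxacin positive control (same range), DMSO negative control. Plates held 24 h at 37 °C; MIC taken as lowest concentration giving a clear inhibition zone. Triplicate runs, mean MIC reported.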

Staphylococcus aureus [2] = test: Antibacterial activity against Staphylococcus aureus MTCC 96 assessed as inhibition of bacterial growth incubated for 24 hrs by agar well diffusion method; conditions: MTCC 96, 24 h; how it was run: as §1
Pseudomonas aeruginosa [3] = test: Antibacterial activity against Pseudomonas aeruginosa MTCC 2453 assessed as inhibition of bacterial growth incubated for 24 hrs by agar well diffusion method; conditions: MTCC 2453, 24 h; how it was run: as §1
Micrococcus luteus [4] = test: Antibacterial activity against Micrococcus luteus MTCC 2470 assessed as inhibition of bacterial growth incubated for 24 hrs by agar well diffusion method; conditions: MTCC 2470, 24 h; how it was run: as §1
Candida albicans = test: Antifungal activity against Candida albicans MTCC 3017 assessed as inhibition of fungal growth incubated for 24 hrs by agar well diffusion method
How it was run: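 Candida strains from MTCC, pre-cultured and spread on Mueller Hinton agar. Wells received compound dissolved in 10% DMSO, 125–0.97 µg/mL; miconazole standard over the same range, DMSO negative control. After 24 h at 37 °C, MIC was read as the lowest concentration giving an inhibition zone. Duplicate experiments, means given.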

Raoultella planticola [5] = test: Antibacterial activity against Klebsiella planticola MTCC 530 assessed as inhibition of bacterial growth incubated for 24 hrs by agar well diffusion method; conditions: MTCC 530, 24 h; how it was run: as §1
Escherichia coli [6] = test: Antibacterial activity against Escherichia coli MTCC 739 assessed as inhibition of bacterial growth incubated for 24 hrs by agar well diffusion method; conditions: MTCC 739, 24 h; how it was run: as §1
Bacillus subtilis [7] = test: Antibacterial activity against Bacillus subtilis MTCC 121 assessed as inhibition of bacterial growth incubated for 24 hrs by agar well diffusion method; conditions: MTCC 121, 24 h; how it was run: as §1
Staphylococcus aureus [8] = test: Bactericidal activity against Staphylococcus aureus MLS-16 MTCC 2940 assessed as bacterial killing incubated for 24 hrs; conditions: MLS-16 MTCC 2940, 24 h
How it was run: (§2)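 Broth tube assay: compound at 0–125 µg/mL in Mueller Hinton broth, overnight culture added to 0.5 McFarland (1.5 × 10^8 cfu/mL), held 24 h at 37 °C. 10 µL from each tube plated on Mueller Hinton agar. MBC is the lowest concentration that kills the strain. Duplicates, means reported.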

Raoultella planticola [9] = test: Bactericidal activity against Klebsiella planticola MTCC 530 assessed as bacterial killing incubated for 24 hrs; conditions: MTCC 530, 24 h; how it was run: as §2
Pseudomonas aeruginosa [10] = test: Bactericidal activity against Pseudomonas aeruginosa MTCC 2453 assessed as bacterial killing incubated for 24 hrs; conditions: MTCC 2453, 24 h; how it was run: as §2
Staphylococcus aureus [11] = test: Bactericidal activity against Staphylococcus aureus MTCC 96 assessed as bacterial killing incubated for 24 hrs; conditions: MTCC 96, 24 h; how it was run: as §2
Micrococcus luteus [12] = test: Bactericidal activity against Micrococcus luteus MTCC 2470 assessed as bacterial killing incubated for 24 hrs; conditions: MTCC 2470, 24 h; how it was run: as §2
Escherichia coli [13] = test: Bactericidal activity against Escherichia coli MTCC 739 assessed as bacterial killing incubated for 24 hrs; conditions: MTCC 739, 24 h; how it was run: as §2
Bacillus subtilis [14] = test: Bactericidal activity against Bacillus subtilis MTCC 121 assessed as bacterial killing incubated for 24 hrs; conditions: MTCC 121, 24 h; how it was run: as §2

Structure (SMILES) | MIC (Staphylococcus aureus [1]) [µg/mL] | MIC (Staphylococcus aureus [2]) [µg/mL] | MIC (Pseudomonas aeruginosa [3]) [µg/mL] | MIC (Micrococcus luteus [4]) [µg/mL] | MIC (Candida albicans; MTCC 3017, 24 h) [µg/mL] | MIC (Escherichia coli [6]) [µg/mL] | MIC (Bacillus subtilis [7]) [µg/mL] | MIC (Raoultella planticola [5]) [µg/mL] | MBC (Staphylococcus aureus [8]) [µg/mL] | MBC (Raoultella planticola [9]) [µg/mL] | MBC (Pseudomonas aeruginosa [10]) [µg/mL] | MBC (Staphylococcus aureus [11]) [µg/mL] | MBC (Micrococcus luteus [12]) [µg/mL] | MIC (Candida albicans) | MBC (Escherichia coli [13]) [µg/mL] | MBC (Bacillus subtilis [14]) [µg/mL]
COc1cc(/C=N/NC(=O)c2n[nH]c3c2Cc2ccccc2-3)cc(OC)c1OC | 15.6 (≈ 39.8 µM) | 15.6 (≈ 39.8 µM) | > 125 | > 125 | > 125 | > 125 | 7.8 (≈ 19.9 µM) | > 125 |  |  |  |  |  |  |  | 
COc1ccc2c(c1)Cc1c(C(=O)N/N=C/c3cc(OC)c(OC)c(OC)c3)n[nH]c1-2 | 7.8 (≈ 18.5 µM) | 15.6 (≈ 36.9 µM) | > 125 | 3.9 (≈ 9.23 µM) | > 125 | > 125 | 3.9 (≈ 9.23 µM) | > 125 |  |  |  |  |  |  |  | 
COc1ccc2c(c1)Cc1c(C(=O)N/N=C/c3ccc(O)cc3)n[nH]c1-2 | 7.8 (≈ 22.4 µM) | 7.8 (≈ 22.4 µM) | > 125 | 3.9 (≈ 11.2 µM) | > 125 | > 125 | 7.8 (≈ 22.4 µM) | > 125 |  |  |  |  |  |  |  | 
O=C(O)c1cn(C2CC2)c2cc(N3CCNCC3)c(F)cc2c1=O [CIPROFLOXACIN] | 0.9 (≈ 2.72 µM) | 0.9 (≈ 2.72 µM) | 0.9 (≈ 2.72 µM) | 0.9 (≈ 2.72 µM) |  | 0.9 (≈ 2.72 µM) | 0.9 (≈ 2.72 µM) | 0.9 (≈ 2.72 µM) | 1.9 (≈ 5.73 µM) | 1.9 (≈ 5.73 µM) | 1.9 (≈ 5.73 µM) | 1.9 (≈ 5.73 µM) | 1.9 (≈ 5.73 µM) | inactive | 1.9 (≈ 5.73 µM) | 1.9 (≈ 5.73 µM)
O=C(N/N=C/c1ccc(Cl)cc1)c1n[nH]c2c1Cc1cc(F)ccc1-2 | 15.6 (≈ 44 µM) | 15.6 (≈ 44 µM) | > 125 | > 125 | > 125 | > 125 | 7.8 (≈ 22 µM) | > 125 |  |  |  |  |  |  |  | 
O=C(N/N=C/c1ccc(Br)cc1)c1n[nH]c2c1Cc1cc(F)ccc1-2 | 15.6 (≈ 39.1 µM) | 7.8 (≈ 19.5 µM) | > 125 | > 125 | > 125 | > 125 | 7.8 (≈ 19.5 µM) | > 125 |  |  |  |  |  |  |  | 
COc1ccc2c(c1)Cc1c(C(=O)N/N=C/c3ccc(Cl)cc3)n[nH]c1-2 | 7.8 (≈ 21.3 µM) | 3.9 (≈ 10.6 µM) | > 125 | 3.9 (≈ 10.6 µM) | > 125 | 3.9 (≈ 10.6 µM) | 7.8 (≈ 21.3 µM) | > 125 |  |  |  |  |  |  |  | 
COc1cc(/C=N/NC(=O)c2n[nH]c3c2Cc2cc(F)ccc2-3)cc(OC)c1OC | 7.8 (≈ 19 µM) | 3.9 (≈ 9.5 µM) | 7.8 (≈ 19 µM) | 7.8 (≈ 19 µM) | > 125 | 3.9 (≈ 9.5 µM) | 3.9 (≈ 9.5 µM) | 7.8 (≈ 19 µM) |  |  |  |  |  |  |  | 
COc1ccc2c(c1)Cc1c(C(=O)N/N=C/c3ccc(OC)c(OC)c3)n[nH]c1-2 | 7.8 (≈ 19.9 µM) | 3.9 (≈ 9.94 µM) | > 125 | 3.9 (≈ 9.94 µM) | > 125 | > 125 | 7.8 (≈ 19.9 µM) | > 125 |  |  |  |  |  |  |  | 

Further lines, with some results ahead:

MIC (Staphylococcus aureus [1]) [µg/mL] | MIC (Staphylococcus aureus [2]) [µg/mL] | MIC (Pseudomonas aeruginosa [3]) [µg/mL] | MIC (Micrococcus luteus [4]) [µg/mL] | MIC (Candida albicans; MTCC 3017, 24 h) [µg/mL] | MIC (Escherichia coli [6]) [µg/mL] | MIC (Bacillus subtilis [7]) [µg/mL] | Structure (SMILES) | MIC (Raoultella planticola [5]) [µg/mL] | MBC (Staphylococcus aureus [8]) [µg/mL] | MBC (Raoultella planticola [9]) [µg/mL] | MBC (Pseudomonas aeruginosa [10]) [µg/mL] | MBC (Staphylococcus aureus [11]) [µg/mL] | MBC (Micrococcus luteus [12]) [µg/mL] | MIC (Candida albicans) | MBC (Escherichia coli [13]) [µg/mL] | MBC (Bacillus subtilis [14]) [µg/mL]
> 125 | > 125 | > 125 | > 125 | > 125 | > 125 | > 125 | COc1ccc(/C=N/NC(=O)c2n[nH]c3c2Cc2ccccc2-3)cc1OC | > 125 |  |  |  |  |  |  |  | 
> 125 | > 125 | > 125 | > 125 | > 125 | > 125 | 15.6 (≈ 43.8 µM) | O=C(N/N=C/c1c(F)cc(F)cc1F)c1n[nH]c2c1Cc1ccccc1-2 | > 125 |  |  |  |  |  |  |  | 
3.9 (≈ 10.4 µM) | 7.8 (≈ 20.8 µM) | > 125 | > 125 | 31.2 (≈ 83.4 µM) | > 125 | 7.8 (≈ 20.8 µM) | O=C(N/N=C/c1c(F)cc(F)cc1F)c1n[nH]c2c1Cc1cc(F)ccc1-2 | > 125 |  |  |  |  |  |  |  | 
3.9 (≈ 10.3 µM) | > 125 | > 125 | > 125 | > 125 | > 125 | > 125 | COc1ccc(/C=N/NC(=O)c2n[nH]c3c2Cc2cc(F)ccc2-3)cc1OC | > 125 |  |  |  |  |  |  |  | 
> 125 | > 125 | > 125 | > 125 | > 125 | > 125 | > 125 | COc1ccc2c(c1)Cc1c(C(=O)N/N=C/c3ccc(Br)cc3)n[nH]c1-2 | > 125 |  |  |  |  |  |  |  | 
3.9 (≈ 10.6 µM) | > 125 | > 125 | > 125 | 31.2 (≈ 85.2 µM) | > 125 | > 125 | COc1cc(/C=N/NC(=O)c2n[nH]c3c2Cc2cc(F)ccc2-3)ccc1O | > 125 |  |  |  |  |  |  |  | 
3.9 (≈ 11.6 µM) | 3.9 (≈ 11.6 µM) | > 125 | > 125 | > 125 | 7.8 (≈ 23.2 µM) | 7.8 (≈ 23.2 µM) | O=C(N/N=C/c1ccc(Cl)cc1)c1n[nH]c2c1Cc1ccccc1-2 | > 125 |  |  |  |  |  |  |  | 
15.6 (≈ 40.9 µM) | 15.6 (≈ 40.9 µM) | > 125 | > 125 | > 125 | > 125 | 15.6 (≈ 40.9 µM) | O=C(N/N=C/c1ccc(Br)cc1)c1n[nH]c2c1Cc1ccccc1-2 | > 125 |  |  |  |  |  |  |  | 
